Source: ChEMBL document CHEMBL4342526, “Exploration of the Structural Space in 4(3H)-Quinazolinone Antibacterials” (J Med Chem, 2020)

Columns and labels:
Staphylococcus aureus [1] = test: […] activity against clindamycin/erythromycin/spectinomycin-resistant mec-positive Staphylococcus aureus NRS70 incubated for 16 to 20 hrs followed by re-plating on agar plate; type: functional; settings: read-out: MBC99.9
[2] = Elimination half life in ICR mouse at 10 mg/kg, po administered via gavage by UV-UPLC analysis; type: ADME, organism-based; settings: in vivo, read-out: beta t1/2 (converted)
[3] = Selectivity index, ratio of IC50 for human HeLa cells to MIC for clindamycin/erythromycin/spectinomycin-resistant mec-positive Staphylococcus aureus NRS70; type: toxicity
Outline: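 HeLa cytotoxicity by XTT assay in triplicate, IC50 by nonlinear regression; ratio IC50 over broth microdilution MIC against NRS70.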

Staphylococcus aureus [4] = test: (§1) Potentiation of piperacillin and tazobactam-induced bactericidal activity against methicillin resistant Staphylococcus aureus NRS70 infected in ICR mouse model of neutropenic thigh infection assessed as log reduction in bacterial count in thigh at 40 mg/kg, sc administered at 8 hrs interval for 3 times starting from 1 hr post infection and measured 24 hrs post infection; type: functional
Outline: (§2)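 Neutropenic ICR mouse thigh model as above (cyclophosphamide 200 mg/kg ip days −4 and −1; NRS70 1 × 10^6 CFU/mL, 0.1 mL im right thigh); compound given with piperacillin 12 mg/kg plus tazobactam 1.5 mg/kg, sc in 10% DMSO/90% water every 8 h ×3 from 1 h; thigh CFU at 24 h; n = 8; mean ± SEM, ANOVA/Tukey.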

Enterococcus faecalis = test: Antibacterial activity against Enterococcus faecalis ATCC 29212 measured after 16 to 20 hrs by microdilution method; type: functional
Outline: (§3)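 CLSI broth microdilution: two-fold serial dilutions in triplicate in cation-adjusted Mueller–Hinton broth with 2% NaCl, inoculum 5 × 10^5 CFU/mL, incubated at 37 °C for 16–20 h. MIC is the lowest concentration preventing visible growth.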

[5] = AUC (0 to infinity) in ICR mouse at 10 mg/kg, po administered via gavage by UV-UPLC analysis; type: ADME, organism-based; set-up: dose 10 mg/kg, route oral, time infinity; settings: in vivo
Staphylococcus aureus [6] = test: as §1, with “20” for “40”; type: functional; outline: as §2
[7] = Clearance in ICR mouse at 10 mg/kg, iv by UV-UPLC analysis relative to hepatic blood flow; type: ADME, organism-based; settings: in vivo
Outline: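 Female ICR mice, 6–8 weeks old, 20–25 g. Each received 50 μL by tail-vein injection (5 or 10 mg/kg) of a filter-sterilized 2 or 4 mg/mL solution in 20% DMSO/10% Tween-80/70% water. Terminal blood was collected and plasma harvested by centrifugation. Plasma was precipitated with acetonitrile containing internal standard, and the supernatant was analyzed by C18 UPLC with UV detection at 285 nm.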

Bacillus cereus = test: Antibacterial activity against Bacillus cereus ATCC 13061 measured after 16 to 20 hrs by microdilution method; type: functional; outline: as §3
Staphylococcus aureus [8] = test: as §1, with “Bactericidal” for “Potentiation of piperacillin and tazobactam-induced bactericidal”, “20” for “40”; type: functional
Outline: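 Female ICR mice (6–8 weeks, 20–25 g) made neutropenic with cyclophosphamide 200 mg/kg ip at 4 and 1 days pre-infection; 0.1 mL NRS70 at 1 × 10^6 CFU/mL in brain heart infusion injected into right thigh; drug in 10% DMSO/90% water sc every 8 h ×3 from 1 h post-infection; thigh CFU counted at 24 h; n = 8/group; mean ± SEM, one-way ANOVA with Tukey test.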

Which MBC (Staphylococcus aureus [1]) does the source give for N#Cc1ccc(/C=C/c2nc3ccccc3c(=O)n2-c2cc(C(=O)O)ccc2F)cc1 here?
The MBC was over 128 µg/mL.

And the half-life [2]?
The half-life was 11.2 h.

And the selectivity ratio [3]?
Its selectivity ratio is 124.

What about the “log(activity)” value (Staphylococcus aureus [4]) of the same compound?
Its value is 1.33.

What about the MIC (Enterococcus faecalis) of the same compound?
The MIC was over 128 µg/mL.

And the AUC(0-inf) [5]?
The AUC(0-inf) was 16800 ng·h/mL.

And the “log(activity)” value (Staphylococcus aureus [6])?
Its value is 0.75.

And the CL [7]?
Its CL is under 10%.

And the MIC (Bacillus cereus)?
The MIC was over 128 µg/mL.

What about the “log(activity)” value (Staphylococcus aureus [8]) of the same compound?
The value was 0.47.
